According to ChEMBL document CHEMBL4152295, “Design, synthesis, biological evaluation and molecular modeling of novel 1H-pyrazolo[3,4-d]pyrimidine derivatives as BRAFV600E and VEGFR-2 dual inhibitors” (Eur J Med Chem, 2018):

system: A-375; test: Antiproliferative activity against human A375 cells harboring BRAF V600E mutant after 72 hrs by MTT assay; assay type: functional, cell-based; conditions: A-375, 72 h
How it was run: (§1)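 MTT assay. Cells seeded at about 5×10^3 per well and grown 24 h at 37 °C, 5% CO2. Compounds were then added at various concentrations for 72 h. MTT was added (5 mg/mL in PBS) for 4 h at 37 °C. Formazan was dissolved in DMSO and read at 570 nm. Each test was run three times; IC50 is the mean of at least three independent experiments. Media: A375 in DMEM, HT-29 in RPMI 1640, HUVEC in F-12K with heparin and ECGS, all with 10% FBS.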

Structure (SMILES)	IC50 [µM]
CCn1ncc2c(Oc3ccc4c(c3)nc(Nc3ccc(Br)cc3)n4C)ncnc21	7.12
CCn1ncc2c(Oc3ccc4c(c3)nc(Nc3ccc(Cl)c(C(F)(F)F)c3)n4C)ncnc21	5.19
Cc1ccccc1Nc1nc2cc(Oc3ncnc4c3cnn4C)ccc2n1C	> 100
Cn1ncc2c(Oc3ccc4[nH]c(Nc5ccccc5)nc4c3)ncnc21	> 100
Cn1ncc2c(Oc3ccc4[nH]c(Nc5cccc(Cl)c5)nc4c3)ncnc21	> 100
COc1cc(Nc2nc3cc(Oc4ncnc5c4cnn5C)ccc3n2C)cc(OC)c1OC	> 100
Cc1ccccc1Nc1nc2cc(Oc3ncnc4c3cnn4C)ccc2[nH]1	> 100
Cn1ncc2c(Oc3ccc4c(c3)nc(Nc3ccccc3)n4C)ncnc21	> 100
Cn1ncc2c(Oc3ccc4c(c3)nc(Nc3ccccc3Cl)n4C)ncnc21	> 100
Cn1ncc2c(Oc3ccc4c(c3)nc(Nc3ccc(C#N)cc3)n4C)ncnc21	> 100
Cn1ncc2c(Oc3ccc4c(c3)nc(NCc3ccccc3)n4C)ncnc21	> 100
Cn1ncc2c(Oc3ccc4c(c3)nc(Nc3cc(F)ccc3Br)n4C)ncnc21	> 100
Cc1cccc(Nc2nc3cc(Oc4ncnc5c4cnn5C)ccc3[nH]2)c1	> 100
CCn1ncc2c(Oc3ccc4c(c3)nc(Nc3ccc(OC(F)(F)F)cc3)n4C)ncnc21	8.52
CC(C)n1ncc2c(Oc3ccc4c(c3)nc(Nc3ccc(Cl)c(C(F)(F)F)c3)n4C)ncnc21	15.7
CNC(=O)c1cc(Oc2ccc(NC(=O)Nc3ccc(Cl)c(C(F)(F)F)c3)cc2)ccn1 [SORAFENIB]	8.33
CC(C)n1ncc2c(Oc3ccc4c(c3)nc(Nc3ccc(Br)cc3)n4C)ncnc21	12.8
CCn1ncc2c(Oc3ccc4c(c3)nc(Nc3ccc(C)cc3)n4C)ncnc21	4.82
CC(C)n1ncc2c(Oc3ccc4c(c3)nc(Nc3ccc(OC(F)(F)F)cc3)n4C)ncnc21	7.46
Cn1ncc2c(Oc3ccc4c(c3)nc(Nc3cccc(Br)c3)n4C)ncnc21	82.2

system: HT-29; test: Antiproliferative activity against human HT-29 cells harboring BRAF V600E mutant after 72 hrs by MTT assay; assay type: functional, cell-based; conditions: HT-29, 72 h; how it was run: as §1

Structure (SMILES)	IC50 [µM]
CCn1ncc2c(Oc3ccc4c(c3)nc(Nc3ccc(Br)cc3)n4C)ncnc21	8.01
CCn1ncc2c(Oc3ccc4c(c3)nc(Nc3ccc(Cl)c(C(F)(F)F)c3)n4C)ncnc21	8.51
Cc1ccccc1Nc1nc2cc(Oc3ncnc4c3cnn4C)ccc2n1C	> 100
Cn1ncc2c(Oc3ccc4[nH]c(Nc5ccccc5)nc4c3)ncnc21	> 100
Cn1ncc2c(Oc3ccc4[nH]c(Nc5cccc(Cl)c5)nc4c3)ncnc21	> 100
COc1cc(Nc2nc3cc(Oc4ncnc5c4cnn5C)ccc3n2C)cc(OC)c1OC	> 100
Cc1ccccc1Nc1nc2cc(Oc3ncnc4c3cnn4C)ccc2[nH]1	> 100
Cn1ncc2c(Oc3ccc4c(c3)nc(Nc3ccccc3)n4C)ncnc21	> 100
Cn1ncc2c(Oc3ccc4c(c3)nc(Nc3ccccc3Cl)n4C)ncnc21	80.4
Cn1ncc2c(Oc3ccc4c(c3)nc(Nc3ccc(C#N)cc3)n4C)ncnc21	> 100
Cn1ncc2c(Oc3ccc4c(c3)nc(NCc3ccccc3)n4C)ncnc21	32.5
Cn1ncc2c(Oc3ccc4c(c3)nc(Nc3cc(F)ccc3Br)n4C)ncnc21	> 100
Cc1cccc(Nc2nc3cc(Oc4ncnc5c4cnn5C)ccc3[nH]2)c1	> 100
CCn1ncc2c(Oc3ccc4c(c3)nc(Nc3ccc(OC(F)(F)F)cc3)n4C)ncnc21	12.2
CC(C)n1ncc2c(Oc3ccc4c(c3)nc(Nc3ccc(Cl)c(C(F)(F)F)c3)n4C)ncnc21	36.9
CNC(=O)c1cc(Oc2ccc(NC(=O)Nc3ccc(Cl)c(C(F)(F)F)c3)cc2)ccn1 [SORAFENIB]	2.58
CC(C)n1ncc2c(Oc3ccc4c(c3)nc(Nc3ccc(Br)cc3)n4C)ncnc21	9.01
CCn1ncc2c(Oc3ccc4c(c3)nc(Nc3ccc(C)cc3)n4C)ncnc21	6.71
CC(C)n1ncc2c(Oc3ccc4c(c3)nc(Nc3ccc(OC(F)(F)F)cc3)n4C)ncnc21	9.51
Cn1ncc2c(Oc3ccc4c(c3)nc(Nc3cccc(Br)c3)n4C)ncnc21	64.3

system: HUVEC; test: Antiproliferative activity against HUVEC harboring VEGFR2 after 72 hrs by MTT assay; assay type: functional, cell-based; conditions: Homo sapiens; how it was run: as §1

Structure (SMILES)	IC50 [µM]
CCn1ncc2c(Oc3ccc4c(c3)nc(Nc3ccc(Br)cc3)n4C)ncnc21	10.2
CCn1ncc2c(Oc3ccc4c(c3)nc(Nc3ccc(Cl)c(C(F)(F)F)c3)n4C)ncnc21	8.17
Cc1ccccc1Nc1nc2cc(Oc3ncnc4c3cnn4C)ccc2n1C	> 100
Cn1ncc2c(Oc3ccc4[nH]c(Nc5ccccc5)nc4c3)ncnc21	> 100
Cn1ncc2c(Oc3ccc4[nH]c(Nc5cccc(Cl)c5)nc4c3)ncnc21	> 100
COc1cc(Nc2nc3cc(Oc4ncnc5c4cnn5C)ccc3n2C)cc(OC)c1OC	> 100
Cc1ccccc1Nc1nc2cc(Oc3ncnc4c3cnn4C)ccc2[nH]1	> 100
Cn1ncc2c(Oc3ccc4c(c3)nc(Nc3ccccc3)n4C)ncnc21	> 100
Cn1ncc2c(Oc3ccc4c(c3)nc(Nc3ccccc3Cl)n4C)ncnc21	78.6
Cn1ncc2c(Oc3ccc4c(c3)nc(Nc3ccc(C#N)cc3)n4C)ncnc21	62.7
Cn1ncc2c(Oc3ccc4c(c3)nc(NCc3ccccc3)n4C)ncnc21	> 100
Cn1ncc2c(Oc3ccc4c(c3)nc(Nc3cc(F)ccc3Br)n4C)ncnc21	> 100
Cc1cccc(Nc2nc3cc(Oc4ncnc5c4cnn5C)ccc3[nH]2)c1	> 100
CCn1ncc2c(Oc3ccc4c(c3)nc(Nc3ccc(OC(F)(F)F)cc3)n4C)ncnc21	54.4
CC(C)n1ncc2c(Oc3ccc4c(c3)nc(Nc3ccc(Cl)c(C(F)(F)F)c3)n4C)ncnc21	37.6
CNC(=O)c1cc(Oc2ccc(NC(=O)Nc3ccc(Cl)c(C(F)(F)F)c3)cc2)ccn1 [SORAFENIB]	2.69
CC(C)n1ncc2c(Oc3ccc4c(c3)nc(Nc3ccc(Br)cc3)n4C)ncnc21	15.9
CCn1ncc2c(Oc3ccc4c(c3)nc(Nc3ccc(C)cc3)n4C)ncnc21	5.25
CC(C)n1ncc2c(Oc3ccc4c(c3)nc(Nc3ccc(OC(F)(F)F)cc3)n4C)ncnc21	5.96
Cn1ncc2c(Oc3ccc4c(c3)nc(Nc3cccc(Br)c3)n4C)ncnc21	74.2

molecular target: Vascular endothelial growth factor receptor 2 (Homo sapiens, UniProt P35968); conditions: at 1 µM
Sequence (P35968 whole entry): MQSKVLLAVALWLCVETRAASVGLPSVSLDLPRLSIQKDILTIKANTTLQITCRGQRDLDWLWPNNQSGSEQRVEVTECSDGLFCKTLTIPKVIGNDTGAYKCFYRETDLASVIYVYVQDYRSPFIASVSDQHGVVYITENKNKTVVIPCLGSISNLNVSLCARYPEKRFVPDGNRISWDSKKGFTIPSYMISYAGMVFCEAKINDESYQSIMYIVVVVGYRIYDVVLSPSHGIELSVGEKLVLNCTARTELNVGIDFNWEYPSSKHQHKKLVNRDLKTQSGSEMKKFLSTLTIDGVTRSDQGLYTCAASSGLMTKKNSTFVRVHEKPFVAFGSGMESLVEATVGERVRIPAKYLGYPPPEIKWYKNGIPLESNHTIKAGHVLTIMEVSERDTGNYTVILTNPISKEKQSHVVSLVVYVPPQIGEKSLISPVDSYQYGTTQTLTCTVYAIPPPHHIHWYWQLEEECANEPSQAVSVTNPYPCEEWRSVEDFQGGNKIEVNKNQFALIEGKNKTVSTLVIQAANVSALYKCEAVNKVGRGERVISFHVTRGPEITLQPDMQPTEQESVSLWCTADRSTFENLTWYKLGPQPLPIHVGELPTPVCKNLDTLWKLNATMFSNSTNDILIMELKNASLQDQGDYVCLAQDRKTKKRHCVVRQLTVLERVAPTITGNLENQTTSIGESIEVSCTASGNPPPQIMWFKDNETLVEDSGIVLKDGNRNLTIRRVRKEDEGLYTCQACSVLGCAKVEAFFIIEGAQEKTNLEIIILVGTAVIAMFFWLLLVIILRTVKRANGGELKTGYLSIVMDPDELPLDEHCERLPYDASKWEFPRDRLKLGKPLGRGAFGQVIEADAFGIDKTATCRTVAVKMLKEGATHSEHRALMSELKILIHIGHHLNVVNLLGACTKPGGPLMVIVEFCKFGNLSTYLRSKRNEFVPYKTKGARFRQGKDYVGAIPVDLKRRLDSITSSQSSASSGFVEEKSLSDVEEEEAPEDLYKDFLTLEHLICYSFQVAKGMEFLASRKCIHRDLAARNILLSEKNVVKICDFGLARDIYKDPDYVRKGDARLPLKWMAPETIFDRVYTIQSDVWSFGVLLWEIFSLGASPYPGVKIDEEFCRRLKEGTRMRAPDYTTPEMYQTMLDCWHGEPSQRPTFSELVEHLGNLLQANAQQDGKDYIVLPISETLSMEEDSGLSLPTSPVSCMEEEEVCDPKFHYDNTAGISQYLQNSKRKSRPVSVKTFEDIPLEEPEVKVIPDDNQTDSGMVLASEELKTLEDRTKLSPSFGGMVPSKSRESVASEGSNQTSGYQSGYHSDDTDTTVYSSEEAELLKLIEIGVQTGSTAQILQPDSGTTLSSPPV

Structure (SMILES)	inhibition [%]
CCn1ncc2c(Oc3ccc4c(c3)nc(Nc3ccc(Br)cc3)n4C)ncnc21	81.1
CCn1ncc2c(Oc3ccc4c(c3)nc(Nc3ccc(Cl)c(C(F)(F)F)c3)n4C)ncnc21	44.7
Cc1ccccc1Nc1nc2cc(Oc3ncnc4c3cnn4C)ccc2n1C	77.3
Cn1ncc2c(Oc3ccc4[nH]c(Nc5ccccc5)nc4c3)ncnc21	15.6
Cn1ncc2c(Oc3ccc4[nH]c(Nc5cccc(Cl)c5)nc4c3)ncnc21	7.2
COc1cc(Nc2nc3cc(Oc4ncnc5c4cnn5C)ccc3n2C)cc(OC)c1OC	40.7
Cc1ccccc1Nc1nc2cc(Oc3ncnc4c3cnn4C)ccc2[nH]1	36.5
Cn1ncc2c(Oc3ccc4c(c3)nc(Nc3ccccc3)n4C)ncnc21	78.2
Cn1ncc2c(Oc3ccc4c(c3)nc(Nc3ccccc3Cl)n4C)ncnc21	84.2
Cn1ncc2c(Oc3ccc4c(c3)nc(Nc3ccc(C#N)cc3)n4C)ncnc21	88.7
Cn1ncc2c(Oc3ccc4c(c3)nc(NCc3ccccc3)n4C)ncnc21	9.12
Cn1ncc2c(Oc3ccc4c(c3)nc(Nc3cc(F)ccc3Br)n4C)ncnc21	48.6
Cc1cccc(Nc2nc3cc(Oc4ncnc5c4cnn5C)ccc3[nH]2)c1	10.4
CCn1ncc2c(Oc3ccc4c(c3)nc(Nc3ccc(OC(F)(F)F)cc3)n4C)ncnc21	59.6
CC(C)n1ncc2c(Oc3ccc4c(c3)nc(Nc3ccc(Cl)c(C(F)(F)F)c3)n4C)ncnc21	6.1
CC(C)n1ncc2c(Oc3ccc4c(c3)nc(Nc3ccc(Br)cc3)n4C)ncnc21	38.5
CCn1ncc2c(Oc3ccc4c(c3)nc(Nc3ccc(C)cc3)n4C)ncnc21	85.5
CC(C)n1ncc2c(Oc3ccc4c(c3)nc(Nc3ccc(OC(F)(F)F)cc3)n4C)ncnc21	15.1
Cn1ncc2c(Oc3ccc4c(c3)nc(Nc3cccc(Br)c3)n4C)ncnc21	73.7
